Test results from ChEMBL document CHEMBL4177764 (J Med Chem, 2018).
Activity calls are given as the source filed them. The calls are words filed in the database; no cut-off is given here.

Columns and labels:
[1] = target: T1, ALK tyrosine kinase receptor (Homo sapiens, UniProt Q9UM73); assay: Induction of ALK degradation in human CHLA20 cells assessed as decrease in ALK phosphorylation at Y1507 at 50 to 250 nM after 16 hrs in presence of ABCB1 inhibitor tariquidar by immunoblot method; type: cell-based
In short: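 CHLA20 neuroblastoma cells (ABCB1-high) were co-treated with 125 nM tariquidar throughout. They were dose-titrated for 16 hours and read by immunoblot.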
Target sequence in this assay (Q9UM73 19-1620 limits assumed): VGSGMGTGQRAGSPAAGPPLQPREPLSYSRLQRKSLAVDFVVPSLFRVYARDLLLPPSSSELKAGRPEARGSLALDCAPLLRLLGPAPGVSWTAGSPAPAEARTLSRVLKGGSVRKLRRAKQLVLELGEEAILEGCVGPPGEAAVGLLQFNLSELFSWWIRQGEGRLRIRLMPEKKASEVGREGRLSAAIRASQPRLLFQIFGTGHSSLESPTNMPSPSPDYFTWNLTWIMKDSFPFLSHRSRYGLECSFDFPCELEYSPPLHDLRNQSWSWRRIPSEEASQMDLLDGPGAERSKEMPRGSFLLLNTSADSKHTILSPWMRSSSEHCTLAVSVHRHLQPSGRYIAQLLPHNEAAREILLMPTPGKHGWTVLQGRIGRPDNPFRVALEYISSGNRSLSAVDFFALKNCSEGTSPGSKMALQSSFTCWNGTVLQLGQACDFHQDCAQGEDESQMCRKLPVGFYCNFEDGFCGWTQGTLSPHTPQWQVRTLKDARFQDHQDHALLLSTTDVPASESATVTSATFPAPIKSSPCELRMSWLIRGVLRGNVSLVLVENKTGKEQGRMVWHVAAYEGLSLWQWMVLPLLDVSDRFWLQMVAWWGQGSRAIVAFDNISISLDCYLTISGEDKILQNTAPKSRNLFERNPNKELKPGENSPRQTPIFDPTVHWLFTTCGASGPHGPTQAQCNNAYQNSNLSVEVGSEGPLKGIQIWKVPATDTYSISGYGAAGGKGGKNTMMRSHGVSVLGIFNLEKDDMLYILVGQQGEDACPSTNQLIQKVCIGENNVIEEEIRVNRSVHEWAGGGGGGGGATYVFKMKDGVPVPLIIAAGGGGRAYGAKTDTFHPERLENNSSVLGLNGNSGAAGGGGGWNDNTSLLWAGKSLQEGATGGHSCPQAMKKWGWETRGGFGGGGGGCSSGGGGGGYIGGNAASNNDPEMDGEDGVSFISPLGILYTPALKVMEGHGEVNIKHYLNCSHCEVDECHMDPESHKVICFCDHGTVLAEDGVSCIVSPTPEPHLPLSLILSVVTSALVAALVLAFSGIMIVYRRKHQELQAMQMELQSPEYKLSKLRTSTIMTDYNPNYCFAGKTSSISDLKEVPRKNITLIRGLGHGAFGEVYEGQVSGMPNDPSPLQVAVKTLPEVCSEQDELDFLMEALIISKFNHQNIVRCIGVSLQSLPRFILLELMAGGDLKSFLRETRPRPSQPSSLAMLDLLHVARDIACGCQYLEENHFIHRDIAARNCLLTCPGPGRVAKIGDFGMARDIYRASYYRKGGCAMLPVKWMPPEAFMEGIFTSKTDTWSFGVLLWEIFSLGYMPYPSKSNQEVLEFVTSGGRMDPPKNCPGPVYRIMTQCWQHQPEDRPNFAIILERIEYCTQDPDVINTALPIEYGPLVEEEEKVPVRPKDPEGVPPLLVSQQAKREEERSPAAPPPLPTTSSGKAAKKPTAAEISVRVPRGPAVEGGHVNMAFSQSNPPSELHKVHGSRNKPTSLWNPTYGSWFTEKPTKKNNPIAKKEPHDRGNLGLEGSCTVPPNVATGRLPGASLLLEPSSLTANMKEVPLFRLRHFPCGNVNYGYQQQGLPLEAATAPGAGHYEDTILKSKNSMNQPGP

[2] = target: Tyrosine-protein kinase Fer (Homo sapiens) (UniProt P16591); assay: Induction of FER degradation in human NCI-H3122 cells at 250 nM measured over 2 to 16 hrs by immunoblot method; type: cell-based
Chain of Tyrosine-protein kinase Fer (Homo sapiens) (P16591 whole entry, looked up): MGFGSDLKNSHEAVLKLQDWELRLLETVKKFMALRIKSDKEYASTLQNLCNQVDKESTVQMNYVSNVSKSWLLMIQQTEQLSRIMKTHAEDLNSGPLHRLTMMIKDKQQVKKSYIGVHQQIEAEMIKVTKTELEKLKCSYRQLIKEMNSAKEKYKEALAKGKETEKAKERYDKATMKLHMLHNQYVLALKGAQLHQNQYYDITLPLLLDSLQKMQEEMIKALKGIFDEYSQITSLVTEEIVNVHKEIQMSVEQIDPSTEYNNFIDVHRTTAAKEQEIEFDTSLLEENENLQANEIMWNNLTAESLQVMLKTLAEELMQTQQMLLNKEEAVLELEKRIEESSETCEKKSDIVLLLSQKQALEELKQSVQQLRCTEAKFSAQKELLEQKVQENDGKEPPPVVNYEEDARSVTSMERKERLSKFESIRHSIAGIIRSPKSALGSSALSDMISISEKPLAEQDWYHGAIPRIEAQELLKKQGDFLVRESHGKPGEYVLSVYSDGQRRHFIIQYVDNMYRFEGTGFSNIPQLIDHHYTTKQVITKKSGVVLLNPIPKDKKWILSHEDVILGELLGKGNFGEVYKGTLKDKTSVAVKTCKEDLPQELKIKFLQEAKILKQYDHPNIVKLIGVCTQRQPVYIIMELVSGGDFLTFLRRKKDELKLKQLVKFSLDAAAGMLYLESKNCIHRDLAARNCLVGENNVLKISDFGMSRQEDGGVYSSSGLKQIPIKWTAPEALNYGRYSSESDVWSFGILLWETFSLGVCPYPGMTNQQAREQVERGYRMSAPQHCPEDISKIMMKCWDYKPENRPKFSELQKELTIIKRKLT

[3] = target: T2, Aurora kinase A (Homo sapiens) (UniProt O14965); assay: Induction of aurora A degradation in human NCI-H3122 cells at 250 nM after 16 hrs in presence of […] inhibitor MLN4924 by immunoblot method; type: cell-based
T2 sequence (whole entry): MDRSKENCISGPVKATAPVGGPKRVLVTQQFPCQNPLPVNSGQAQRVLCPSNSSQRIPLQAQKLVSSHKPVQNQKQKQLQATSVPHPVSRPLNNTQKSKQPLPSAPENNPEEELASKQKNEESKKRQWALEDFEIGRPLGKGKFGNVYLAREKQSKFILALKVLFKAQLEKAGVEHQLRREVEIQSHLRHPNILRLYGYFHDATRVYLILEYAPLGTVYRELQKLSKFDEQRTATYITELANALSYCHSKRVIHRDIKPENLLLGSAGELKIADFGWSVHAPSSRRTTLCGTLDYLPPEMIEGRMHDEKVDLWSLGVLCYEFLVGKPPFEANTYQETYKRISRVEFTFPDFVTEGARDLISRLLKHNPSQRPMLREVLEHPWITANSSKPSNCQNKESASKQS

[4] = target: T1, ALK tyrosine kinase receptor; assay: Induction of ALK degradation in human NCI-H3122 cells at 250 nM after 16 hrs in presence of pomalidomide by immunoblot method; type: cell-based
Target sequence in this assay (Q9UM73 19-1620 limits assumed): as the sequence (Q9UM73 19-1620 limits assumed) above

[5] = target: T1, ALK tyrosine kinase receptor; assay: Induction of ALK degradation in human Kelly cells at 100 nM after 16 hrs in presence of pomalidomide by immunoblot method; type: cell-based
In short: (§1)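 Kelly cells were pre-treated for 2 h with DMSO, carfilzomib, MLN4924, pomalidomide, TAE684 or LDK378. Degrader treatment followed for 16 h, and ALK was read by immunoblot.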
Target sequence in this assay (Q9UM73 19-1620 limits assumed): as above

[6] = target: Focal adhesion kinase 1 (Homo sapiens) (UniProt Q05397); assay: Induction of PTK2 degradation in human NCI-H3122 cells at 0.01 to 1 uM after 16 hrs by immunoblot method; type: cell-based
Chain of Focal adhesion kinase 1 (Homo sapiens) (Q05397 2-1052 limits assumed): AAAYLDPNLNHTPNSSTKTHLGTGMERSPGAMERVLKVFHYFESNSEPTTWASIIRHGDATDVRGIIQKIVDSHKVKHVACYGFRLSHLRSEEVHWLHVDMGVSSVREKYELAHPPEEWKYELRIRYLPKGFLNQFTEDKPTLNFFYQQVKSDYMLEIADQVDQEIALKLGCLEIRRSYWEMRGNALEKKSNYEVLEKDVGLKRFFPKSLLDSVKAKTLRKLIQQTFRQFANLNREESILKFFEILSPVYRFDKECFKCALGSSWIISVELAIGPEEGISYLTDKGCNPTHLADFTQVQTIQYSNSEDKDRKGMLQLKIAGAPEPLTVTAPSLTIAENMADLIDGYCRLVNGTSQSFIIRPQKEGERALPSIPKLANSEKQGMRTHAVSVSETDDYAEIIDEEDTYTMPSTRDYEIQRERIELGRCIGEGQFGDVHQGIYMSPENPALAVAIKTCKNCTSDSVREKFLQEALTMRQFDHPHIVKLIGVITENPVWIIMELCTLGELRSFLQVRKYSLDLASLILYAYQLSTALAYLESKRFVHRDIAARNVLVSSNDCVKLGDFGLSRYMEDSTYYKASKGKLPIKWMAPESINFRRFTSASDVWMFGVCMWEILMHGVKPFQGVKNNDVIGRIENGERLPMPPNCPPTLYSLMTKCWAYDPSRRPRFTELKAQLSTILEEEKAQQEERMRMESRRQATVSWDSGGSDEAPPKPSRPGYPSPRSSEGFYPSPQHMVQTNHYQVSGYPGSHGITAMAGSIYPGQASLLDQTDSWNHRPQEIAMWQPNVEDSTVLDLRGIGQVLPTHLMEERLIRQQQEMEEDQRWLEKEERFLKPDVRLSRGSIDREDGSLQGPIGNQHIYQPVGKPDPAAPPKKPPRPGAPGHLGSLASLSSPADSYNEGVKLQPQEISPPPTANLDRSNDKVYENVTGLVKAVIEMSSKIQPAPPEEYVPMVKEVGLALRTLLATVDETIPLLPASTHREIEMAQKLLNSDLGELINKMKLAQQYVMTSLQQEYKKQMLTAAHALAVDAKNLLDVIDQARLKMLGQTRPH

NCI-H3122 = assay: Antiproliferative activity against human NCI-H3122 cells after 72 hrs by CellTiter-Glo luminescent cell viability assay; type: functional, cell-based
[7] = target: T1, ALK tyrosine kinase receptor; assay: Induction of ALK degradation in human CHLA20 cells at 100 nM after 16 hrs in presence of pomalidomide and ABCB1 inhibitor tariquidar by immunoblot method; type: cell-based
In short: (§2)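 CHLA20 cells were kept with 125 nM tariquidar and pre-treated for 2 h with DMSO, carfilzomib, MLN4924, pomalidomide, TAE684 or LDK378. A 16 h degrader treatment followed, with immunoblot readout of ALK.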
Target sequence in this assay (Q9UM73 19-1620 limits assumed): as the sequence (Q9UM73 19-1620 limits assumed) above

[8] = target: T2, Aurora kinase A (Homo sapiens); assay: Induction of aurora A degradation in human NCI-H3122 cells at 250 nM measured over 2 to 16 hrs by immunoblot method; type: cell-based
[9] = target: T1, ALK tyrosine kinase receptor; assay: Induction of ALK degradation in human CHLA20 cells at 100 nM after 16 hrs in presence of ALK inhibitor LDK378 and ABCB1 inhibitor tariquidar by immunoblot method; type: cell-based; in short: as §2
Target sequence in this assay (Q9UM73 19-1620 limits assumed): as above

[10] = target: Tyrosine-protein kinase Fer (Homo sapiens) (UniProt P16591); assay: Induction of FER degradation in human NCI-H3122 cells at 0.01 to 1 uM after 16 hrs by immunoblot method; type: cell-based
[11] = target: T1, ALK tyrosine kinase receptor; assay: Induction of ALK degradation in human CHLA20 cells at 100 nM after 16 hrs in presence of ABCB1 shRNA by immunoblot method; type: cell-based
Target sequence in this assay (Q9UM73 19-1620 limits assumed): as above

[12] = target: T1, ALK tyrosine kinase receptor; assay: Induction of ALK degradation in human KARPAS299 cells at 250 nM after 16 hrs in presence of proteasome inhibitor carfilzomib by immunoblot method; type: cell-based
[13] = target: Ribosomal protein S6 kinase alpha-1 (Homo sapiens) (UniProt Q15418); assay: Induction of RPS6KA1 degradation in human NCI-H3122 cells at 0.01 to 1 uM after 16 hrs by immunoblot method; type: cell-based
Chain of Ribosomal protein S6 kinase alpha-1 (Homo sapiens) (Q15418 whole entry): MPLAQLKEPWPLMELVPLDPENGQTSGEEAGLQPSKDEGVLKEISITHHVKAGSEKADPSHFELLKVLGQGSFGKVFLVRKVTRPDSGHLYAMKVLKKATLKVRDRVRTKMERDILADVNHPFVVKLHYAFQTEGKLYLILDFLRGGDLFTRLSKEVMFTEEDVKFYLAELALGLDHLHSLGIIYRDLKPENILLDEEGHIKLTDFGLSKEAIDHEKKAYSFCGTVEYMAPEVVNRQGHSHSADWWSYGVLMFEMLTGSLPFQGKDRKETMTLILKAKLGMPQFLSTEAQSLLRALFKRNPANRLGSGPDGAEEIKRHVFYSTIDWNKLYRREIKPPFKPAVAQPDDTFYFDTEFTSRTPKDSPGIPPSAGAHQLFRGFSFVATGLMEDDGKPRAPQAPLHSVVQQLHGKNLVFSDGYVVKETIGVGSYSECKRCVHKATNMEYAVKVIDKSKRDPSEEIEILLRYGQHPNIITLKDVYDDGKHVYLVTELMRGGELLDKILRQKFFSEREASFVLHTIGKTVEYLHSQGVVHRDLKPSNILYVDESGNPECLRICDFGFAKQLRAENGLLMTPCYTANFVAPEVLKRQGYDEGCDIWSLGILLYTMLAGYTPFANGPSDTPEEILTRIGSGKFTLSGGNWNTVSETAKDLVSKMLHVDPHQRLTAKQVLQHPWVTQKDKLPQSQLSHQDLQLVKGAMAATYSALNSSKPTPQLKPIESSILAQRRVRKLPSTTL

[14] = target: T1, ALK tyrosine kinase receptor; assay: Induction of ALK degradation in human NCI-H3122 cells at 250 nM after 16 hrs in presence of ALK inhibitor TAE684 by immunoblot method; type: cell-based
[15] = target: Tyrosine-protein kinase Fer (Homo sapiens) (UniProt P16591); assay: Induction of FER degradation in human Kelly cells at 10 to 160 nM after 16 hrs by immunoblot method; type: cell-based
[16] = target: Ribosomal protein S6 kinase alpha-1 (Homo sapiens) (UniProt Q15418); assay: Induction of RPS6KA1 degradation in human Kelly cells at 10 to 160 nM after 16 hrs by immunoblot method; type: cell-based
[17] = target: T1, ALK tyrosine kinase receptor; assay: Induction of ALK degradation in human NCI-H3122 cells at 250 nM after 16 hrs in presence of proteasome inhibitor carfilzomib by immunoblot method; type: cell-based
[18] = target: T2, Aurora kinase A (Homo sapiens); assay: Induction of aurora A degradation in human CHLA20 cells at 100 nM after 16 hrs in presence of proteasome inhibitor carfilzomib and ABCB1 inhibitor tariquidar by immunoblot method; type: cell-based
In short: (§3)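 Cells were pre-treated for 2 h with DMSO, carfilzomib, MLN4924 or pomalidomide, then treated with compound for 16 h, with immunoblot read-out. CHLA20 cells also received 125 nM tariquidar throughout.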

SH-SY5Y = assay: Antiproliferative activity against human SH-SY5Y cells after 72 hrs in presence of ABCB1 inhibitor tariquidar by CellTiter-Glo luminescent cell viability assay; type: functional, cell-based
[19] = target: T1, ALK tyrosine kinase receptor; assay: Induction of ALK degradation in human NCI-H3122 cells after 16 hrs by immunoblot method; type: cell-based
In short: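 H3122 and Karpas 299 cells were given a dose titration for 16 h. ALK and Aurora A were then read by immunoblot. DC50 was calculated from the titrations, two independent experiments.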

[20] = target: T2, Aurora kinase A (Homo sapiens); assay: Induction of aurora A degradation in human KARPAS299 cells at 250 nM after 16 hrs in presence of […] inhibitor MLN4924 by immunoblot method; type: cell-based
[21] = target: Tyrosine-protein kinase Fer (Homo sapiens) (UniProt P16591); assay: Induction of FER degradation in human KARPAS299 cells at 0.01 to 1 uM after 16 hrs by immunoblot method; type: cell-based
[22] = target: Focal adhesion kinase 1 (Homo sapiens) (UniProt Q05397); assay: Induction of PTK2 degradation in human Kelly cells at 10 to 160 nM after 16 hrs by immunoblot method; type: cell-based
[23] = target: T2, Aurora kinase A (Homo sapiens); assay: Induction of aurora A degradation in human Kelly cells at 100 nM after 16 hrs in presence of proteasome inhibitor carfilzomib by immunoblot method; type: cell-based; in short: as §3
[24] = target: Focal adhesion kinase 1 (Homo sapiens) (UniProt Q05397); assay: Induction of PTK2 degradation in human NCI-H3122 cells at 250 nM measured over 2 to 16 hrs by immunoblot method; type: cell-based
[25] = target: T2, Aurora kinase A (Homo sapiens); assay: Induction of aurora A degradation in human Kelly cells at 100 nM measured over 2 to 16 hrs by immunoblot method; type: cell-based
In short: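 Kelly cells were given 100 nM compound for varying times, and lysates were immunoblotted for Aurora A.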

[26] = target: T1, ALK tyrosine kinase receptor; assay: Induction of ALK degradation in human Kelly cells at 100 nM after 16 hrs in presence of ALK inhibitor LDK378 by immunoblot method; type: cell-based; in short: as §1
[27] = target: T1, ALK tyrosine kinase receptor; assay: Induction of ALK degradation in human NCI-H3122 cells at 250 nM after 16 hrs in presence of ALK inhibitor LDK378 by immunoblot method; type: cell-based

COc1cc(N2CCN(CCOCCOCCNC(=O)CNc3cccc4c3C(=O)N(C3CCC(=O)NC3=O)C4=O)CC2)ccc1Nc1ncc(Cl)c(Nc2ccccc2S(=O)(=O)C(C)C)n1 (stereo not drawn)
Activity [1]: Active
Activity [2]: Active
Activity [3]: inactive
Activity [4]: inactive
Activity [5]: inactive
Activity [6]: Active
Activity (NCI-H3122): Active
Activity [7]: inactive
Activity [8]: Active
Activity [9]: inactive
Activity [10]: Active
Activity [11]: Active
Activity [12]: inactive
Activity [13]: Active
Activity [14]: inactive
Activity [15]: Active
Activity [16]: Active
Activity [17]: inactive
Activity [18]: inactive
Activity (SH-SY5Y): Active
DC50 [19]: 10 nM
Activity [20]: inactive
Activity [21]: Active
Activity [22]: Active
Activity [23]: inactive
Activity [24]: Active
Activity [25]: Active
Activity [26]: inactive
Activity [27]: Active

Cc1cc(Nc2ncc(Cl)c(Nc3ccccc3S(=O)(=O)C(C)C)n2)c(OC(C)C)cc1C1CCN(CCOCCOCCNC(=O)CNc2cccc3c2C(=O)N(C2CCC(=O)NC2=O)C3=O)CC1 (stereo not drawn)
Activity [1]: Active
Activity [2]: Active
Activity [3]: inactive
Activity [4]: inactive
Activity [5]: inactive
Activity [6]: Active
Activity (NCI-H3122): Active
Activity [7]: inactive
Activity [8]: Active
Activity [9]: inactive
Activity [10]: Active
Activity [11]: Active
Activity [12]: inactive
Activity [13]: Active
Activity [14]: inactive
Activity [15]: Active
Activity [16]: Active
Activity [17]: inactive
Activity [18]: inactive
Activity (SH-SY5Y): Active
DC50 [19]: 10 nM
Activity [20]: inactive
Activity [21]: Active
Activity [22]: Active
Activity [23]: inactive
Activity [24]: Active
Activity [25]: Active
Activity [26]: inactive
Activity [27]: Active
